High-throughput results as filed in PubChem.
rRNA inh HTS – inhibitors of bacterial rRNA selective over humanized ribosomes. E. coli WT GFP vs humanized-ribosome RFP mutants, fluorescence, 24 h; active compounds read low; DMSO median 0, no signal -100. GFP signal change (wild-type ribosome), % (concentration not given with the values). 1.6% of 350,000 active. AID 720706;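 active means significant combined selectivity score with lowered wild-type GFP, culture density cut under 30%, mutant RFP and density less affected; inactive means any of these conditions unmet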
S100A4 inh HTS – blocks human S100A4 binding to myosin IIA peptide; 0.14% of 360,000 active; S100A4/TAMRA-MyoIIA peptide fluorescence polarization; P26447; inhibition, % at 10.7 µM; AID 652163;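 active means mean inhibition of at least 70% across replicates, with every replicate also reaching that level; inconclusive means mean inhibition reaches 70% but some replicates fall short; inactive means mean inhibition below 70%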
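Test system – S100A4 monomer (human) · Compound – single-point compound testing · Schedule – 5 min incubation before reading · Probe or stimulus – TAMRA-labelled myosin IIA heavy-chain peptide probe, 5 nM · Benchmarks – neutral control DMSO, positive control TFP · Medium – Calcium-containing HEPES buffer, pH 7.2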
Cneo AK release – causes C. neoformans cell lysis; adenylate kinase release luminescence, 4 h; normalised: neutral wells 0, clomiphene wells 100; lysis activity, % at 15 µM; 0.2% of 360,000 active;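 active means mean lysis activity across replicates of at least 80%, whatever share of replicates individually reach that level; inactive means mean lysis activity below 80%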
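Material: C. neoformans cells | Amount: Yeast cell density of 5 × 10^6 cells/mL | Medium: Fresh YPD growth medium | Dosing: Single dose | Times: Static 4 h at 37 °C with compound, 1 h detection | Detection: AK luminescence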
PfHsp90 yeast 2 – inhibits growth of yeast expressing Plasmodium falciparum Hsp90; 0.32% of 310,000 active; S. cerevisiae expressing PfHsp90, BacTiter-Glo ATP, 48 h; yeast lacking PDR1 and PDR3 efflux regulators; AID 504621; inhibition, % at 9.4 µM;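 active means every replicate shows inhibition above about 80%, whatever the replicate mean, limit read from the data; inconclusive means mean inhibition reaches the set limit but some replicate falls short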;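 further: 0% = DMSO neutral controls and 100% = 20 µM radicicol positive controls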
MLL AF4-AF9 inh – inhibitors of human MLL-AF4/AF9 interaction | AlphaScreen, biotin-AF4 peptide binding to FLAG-AF9 | 0.47% of 350,000 active | inhibition, % at 10 µM | P42568;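 active means every replicate reaching a set inhibition limit, whatever the replicate mean, cut at about 25% in these data; inconclusive means mean inhibition reaches that limit but some replicates miss it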;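 further: 0% = plate neutral control median and 100% = total signal loss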
DENV2 CPE – inhibitors of DENV2 cytopathic effect; DENV2-infected cells, cytopathic effect rescue, plate reader; CPE inhibition, % at 9.99 µM; 1.7% of 350,000 active; in the data active means CPE inhibition above about 20%, passing the limit was not always enough; inconclusive means no clear call, values can overlap the other calls; tested in BHK-21 cells;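 further: 0% = median of neutral control wells and 100% = median of positive control wells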
Numbers without * were called inactive; ? = inconclusive; nt = no result given; ! = not active in a repeat. Sampled rows, rich in hits. Any-hit rate of the full collection: about 3.2%.

SMILES	rRNA inh HTS	S100A4 inh HTS	Cneo AK release	PfHsp90 yeast 2	MLL AF4-AF9 inh	DENV2 CPE
C[C@@H]1CN([C@@H](C)CO)C(=O)c2cccc(NC(=O)Nc3ccccc3)c2O[C@@H]1CN(C)C(=O)Nc1ccc(C(F)(F)F)cc1	-1	6	-2	nt	-1	38*
CCCN(C)C[C@@H]1Oc2ncc(C#CCOC)cc2C(=O)N([C@H](C)CO)C[C@@H]1C	6	-6	-1	nt	-6	0
CCOC(=O)c1cccc(NC(=O)/C=C/c2cccc([N+](=O)[O-])c2)c1	nt	nt	14	0	nt	nt
C[C@@]12C(=O)N(c3ccc(C(F)(F)F)cc3)C(=O)N1[C@@H]1c3ccccc3OC[C@@H]1[C@H]2c1ccccc1	nt	nt	7	2	nt	nt
CCNC(=S)N/N=C/c1cccc(C)c1	-14*	32	nt	-15	-7	nt
O=C(N/N=C/c1cccnc1)c1ccc([N+](=O)[O-])cc1	nt	nt	nt	4	nt	nt
COC(=O)C[C@@H]1C[C@H]2c3cc(NC(=O)CC4CC4)ccc3O[C@H]2[C@@H](CO)O1	7	37	4	nt	-1	24*!
CCNC(=O)Nc1ccc2c(c1)C(=O)N(C)[C@@H]1CC[C@@H](CC(=O)N[C@@H](C)c3ccccc3)O[C@@H]1CO2	1	9	1	nt	0	3
COc1ccc(CCNC(=O)c2ccc(OCc3c(C)noc3C)c(OC)c2)cc1	23	-13	0	28	-2	3
CCC(C)[C@H]1COCCS(=O)(=O)N1Cc1ccc(Br)cc1 (some centres not stated)	-56	-1	0	13	1	100*
Cc1cc(C)c2nc(NNC(=O)c3ccc(S(=O)(=O)N4CCCCC4)cc3)sc2c1	-12*	-3	0	13	12	-6
COc1ccc(N(C)S(=O)(=O)c2cccc(C(=O)Nc3ccc(N4CCOCC4)cc3)c2)cc1	-21*	-3	0	-21	10	9
CCCN(C)C[C@H]1OCCCC[C@H](C)Oc2ccc(NC(=O)CCC(F)(F)F)cc2C(=O)N([C@H](C)CO)C[C@@H]1C	3	-9	0	nt	-3	-5
Cc1noc(C)c1NC(=O)Nc1cccc2c1O[C@H](CN(C)S(=O)(=O)c1ccc(F)cc1)[C@@H](C)CN([C@H](C)CO)C2=O	0	7	-3	20	-2	-1
O=C(C1CC1)N1C[C@@H]2[C@H](c3ccccc31)[C@H](CO)N2C(=O)c1ccccc1	0	1	-1	nt	-2	0
CN(CCOc1ccccc1)CCOc1ccccc1	2	-6	2	-12	-6	-5
COc1ccc(C2=CC3=C(Br)C(=O)C(C)(O)C(=O)C3=CO2)cc1 (configuration not stated)	nt	nt	1	107*	nt	nt
C[C@@H]1CN([C@H](C)CO)C(=O)Cc2cc(NC(=O)Cn3cnnn3)ccc2O[C@@H]1CN(C)CC1CC1	1	-6	2	nt	-1	2
O=C(N/N=C/c1ccncc1)c1ccc(COc2cccc3cccnc23)cc1	-28*	-6	1	-5	0	-7
CCc1nnc(NC(=O)CSc2nnc(-c3ccc(NS(=O)(=O)c4ccccc4)cc3)o2)s1	-16	1	1	1	8	26*
O=C(c1cccnc1)N1CCCCN2[C@H](C1)[C@H](c1ccc(C#Cc3ccccn3)cc1)[C@@H]2CO	-1	-5	7	nt	25*	-1
CC(=O)Nc1cc(-c2ccc(C(=O)NC3CC3)cc2)cn2c(-c3cccc(C(F)(F)F)c3)cnc12	4	-3	-1	nt	-1	38*
C[C@@H]1CN([C@@H](C)CO)C(=O)c2cc(NS(=O)(=O)c3cccs3)ccc2O[C@@H](C)CCCCO[C@H]1CN(C)C(=O)Nc1ccc(F)cc1	-2	9	-8	nt	-1	-5
C[C@H](CO)N1C[C@H](C)[C@H](CN(C)S(C)(=O)=O)Oc2c(NC(=O)Nc3ccc(F)cc3)cccc2C1=O	-2	-6	0	nt	-5	-8
CCOc1ccc2nc(N/C(N)=N/C(=S)Nc3ccc(C)c(C)c3)nc(C)c2c1	5	-3	nt	-5	-7	108*
